Experimental data published in ChEMBL document CHEMBL3044673, “Design, synthesis and insecticidal activity of novel phenylpyrazoles containing a 2,2,2-trichloro-1-alkoxyethyl moiety” (2010).

How the values were obtained:
Type in all cases: functional
Plutella xylostella [1] = experiment: Insecticidal activity against Plutella xylostella (diamondback moth) grown on compound pre-treated fresh cabbage leaves assessed as insect mortality at 100 mg/kg measured 3 days post compound treatment by leaf-dip method
How it was run: (§1)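 Leaf-dip stomach-toxicity assay on laboratory-reared diamondback moth. Test solutions came from a 200 mg L^-1 stock in dimethylformamide, diluted with water containing TW-20. Control leaves were treated with water and dimethylformamide. Tests were held at 25±1 °C, percentage mortality was scored 3 days after treatment, and each treatment was run three times.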

Culex pipiens pallens [2] = experiment: Insecticidal activity against Culex pipiens pallens (mosquito) assessed as insect mortality at 50 ug/kg measured 1 day post compound treatment; conditions: 24 h
How it was run: (§2)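 Fourth-instar Culex pipiens pallens larvae, 20 per test, were laboratory-reared and placed in 100 mL of test solution made by adding 1 mL of compound dilution to 99 mL of water. Tests were held at 25±1 °C, percentage mortality was scored 1 day after treatment, and each test was run three times.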

Plutella xylostella [3] = experiment: Insecticidal activity against Plutella xylostella (diamondback moth) grown on compound pre-treated fresh cabbage leaves assessed as insect mortality at 200 mg/kg measured 3 days post compound treatment by leaf-dip method; how it was run: as §1
Culex pipiens pallens [4] = experiment: Insecticidal activity against Culex pipiens pallens (mosquito) assessed as insect mortality at 2.5 ug/kg measured 1 day post compound treatment; conditions: 24 h; how it was run: as §2
Aphis craccivora [5] = experiment: Insecticidal activity against Aphis craccivora (cowpea aphid) infested tender soybean shoots exposed to 100 mg/kg test compound solution assessed as insect mortality measured 24 hr post compound treatment
How it was run: (§3)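 Soybean tender shoots carrying 60 aphids were dipped in test solutions. Solutions were made from a 200 mg L^-1 stock in dimethylformamide, diluted with water containing TW-20. Insects were laboratory-reared, tests were held at 25±1 °C, and mortality was scored.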

Plutella xylostella [6] = experiment: Insecticidal activity against Plutella xylostella (diamondback moth) grown on compound pre-treated fresh cabbage leaves assessed as insect mortality at 10 mg/kg measured 3 days post compound treatment by leaf-dip method; conditions: Plutella xylostella; how it was run: as §1
Culex pipiens pallens [7] = experiment: Insecticidal activity against Culex pipiens pallens (mosquito) assessed as insect mortality at 100 ug/kg measured 1 day post compound treatment; conditions: Culex pipiens, 24 h; how it was run: as §2
Aphis craccivora [8] = experiment: Insecticidal activity against Aphis craccivora (cowpea aphid) infested tender soybean shoots exposed to 5 mg/kg test compound solution assessed as insect mortality measured 24 hr post compound treatment; conditions: Aphis craccivora, 24 h; how it was run: as §3
Plutella xylostella [9] = experiment: Insecticidal activity against Plutella xylostella (diamondback moth) grown on compound pre-treated fresh cabbage leaves assessed as insect mortality at 5 mg/kg measured 3 days post compound treatment by leaf-dip method; conditions: Plutella xylostella; how it was run: as §1
Culex pipiens pallens [10] = experiment: Insecticidal activity against Culex pipiens pallens (mosquito) assessed as insect mortality at 10 ug/kg measured 1 day post compound treatment; conditions: 24 h; how it was run: as §2
Culex pipiens pallens [11] = experiment: Insecticidal activity against Culex pipiens pallens (mosquito) assessed as insect mortality at 5 ug/kg measured 1 day post compound treatment; conditions: 24 h; how it was run: as §2
Aphis craccivora [12] = experiment: Insecticidal activity against Aphis craccivora (cowpea aphid) infested tender soybean shoots exposed to 200 mg/kg test compound solution assessed as insect mortality measured 24 hr post compound treatment; how it was run: as §3
Plutella xylostella [13] = experiment: Insecticidal activity against Plutella xylostella (diamondback moth) grown on compound pre-treated fresh cabbage leaves assessed as insect mortality at 50 mg/kg measured 3 days post compound treatment by leaf-dip method; how it was run: as §1
Aphis craccivora [14] = experiment: Insecticidal activity against Aphis craccivora (cowpea aphid) infested tender soybean shoots exposed to 25 mg/kg test compound solution assessed as insect mortality measured 24 hr post compound treatment; how it was run: as §3
Aphis craccivora [15] = experiment: Insecticidal activity against Aphis craccivora (cowpea aphid) infested tender soybean shoots exposed to 10 mg/kg test compound solution assessed as insect mortality measured 24 hr post compound treatment; conditions: Aphis craccivora, 24 h; how it was run: as §3
Aphis craccivora [16] = experiment: Insecticidal activity against Aphis craccivora (cowpea aphid) infested tender soybean shoots exposed to 50 mg/kg test compound solution assessed as insect mortality measured 24 hr post compound treatment; how it was run: as §3
Plutella xylostella [17] = experiment: Insecticidal activity against Plutella xylostella (diamondback moth) grown on compound pre-treated fresh cabbage leaves assessed as insect mortality at 25 mg/kg measured 3 days post compound treatment by leaf-dip method; conditions: Plutella xylostella; how it was run: as §1
Culex pipiens pallens [18] = experiment: Insecticidal activity against Culex pipiens pallens (mosquito) assessed as insect mortality at 25 ug/kg measured 1 day post compound treatment; conditions: 24 h; how it was run: as §2
Plutella xylostella [19] = experiment: Insecticidal activity against Plutella xylostella (diamondback moth) grown on compound pre-treated fresh cabbage leaves assessed as insect mortality at 2.5 mg/kg measured 3 days post compound treatment by leaf-dip method; how it was run: as §1
Aphis craccivora [20] = experiment: Insecticidal activity against Aphis craccivora (cowpea aphid) infested tender soybean shoots exposed to 2.5 mg/kg test compound solution assessed as insect mortality measured 24 hr post compound treatment; conditions: Aphis craccivora, 24 h; how it was run: as §3

Question: Which mortality at 100 mg/kg (Plutella xylostella [1]) does the source give for CCSc1c(C#N)nn(-c2c(Cl)cc(C(F)(F)F)cc2Cl)c1NC(OCCCl)C(Cl)(Cl)Cl (stereo unspecified) here?
Answer: 100%

Question: And the mortality at 0.05 mg/kg (Culex pipiens pallens [2])?
Answer: 100%

Question: And the mortality at 200 mg/kg (Plutella xylostella [3])?
Answer: 100%

Question: What about the mortality at 0.0025 mg/kg (Culex pipiens pallens [4]) of the same molecule?
Answer: 60%

Question: And the mortality at 100 mg/kg (Aphis craccivora [5])?
Answer: 100%

Question: And the mortality at 10 mg/kg (Plutella xylostella [6])?
Answer: 27%

Question: What about the mortality at 0.1 mg/kg (Culex pipiens pallens [7]) of the same molecule?
Answer: 100%

Question: And the mortality at 5 mg/kg (Aphis craccivora [8])?
Answer: 0%

Question: And the mortality at 5 mg/kg (Plutella xylostella [9])?
Answer: 0%

Question: What about the mortality at 0.01 mg/kg (Culex pipiens pallens [10]) of the same molecule?
Answer: 100%

Question: And the mortality at 0.005 mg/kg (Culex pipiens pallens [11])?
Answer: 100%

Question: And the mortality at 200 mg/kg (Aphis craccivora [12])?
Answer: 100%

Question: And the mortality at 50 mg/kg (Plutella xylostella [13])?
Answer: 88%

Question: And the mortality at 25 mg/kg (Aphis craccivora [14])?
Answer: 100%

Question: And the mortality at 10 mg/kg (Aphis craccivora [15])?
Answer: 51%

Question: What about the mortality at 50 mg/kg (Aphis craccivora [16]) of the same molecule?
Answer: 100%

Question: And the mortality at 25 mg/kg (Plutella xylostella [17])?
Answer: 43%

Question: What about the mortality at 0.025 mg/kg (Culex pipiens pallens [18]) of the same molecule?
Answer: 100%

Question: Which results are given for CCOC(Nc1c(SC)c(C#N)nn1-c1c(Cl)cc(C(F)(F)F)cc1Cl)C(Cl)(Cl)Cl (stereo unspecified)?
Answer: mortality at 100 mg/kg (Plutella xylostella [1]): 100%; mortality at 0.05 mg/kg (Culex pipiens pallens [2]): 100%; mortality at 200 mg/kg (Plutella xylostella [3]): 100%; mortality at 2.5 mg/kg (Plutella xylostella [19]): 0%; mortality at 0.0025 mg/kg (Culex pipiens pallens [4]): 80%; mortality at 100 mg/kg (Aphis craccivora [5]): 100%; mortality at 10 mg/kg (Plutella xylostella [6]): 68%; mortality at 0.1 mg/kg (Culex pipiens pallens [7]): 100%; mortality at 5 mg/kg (Aphis craccivora [8]): 0%; mortality at 5 mg/kg (Plutella xylostella [9]): 43%; mortality at 0.01 mg/kg (Culex pipiens pallens [10]): 100%; mortality at 0.005 mg/kg (Culex pipiens pallens [11]): 100%; mortality at 200 mg/kg (Aphis craccivora [12]): 100%; mortality at 50 mg/kg (Plutella xylostella [13]): 100%; mortality at 25 mg/kg (Aphis craccivora [14]): 43%; mortality at 10 mg/kg (Aphis craccivora [15]): 0%; mortality at 50 mg/kg (Aphis craccivora [16]): 56%; mortality at 25 mg/kg (Plutella xylostella [17]): 84%; mortality at 0.025 mg/kg (Culex pipiens pallens [18]): 100%

Question: With COC(Nc1c(SC)c(C#N)nn1-c1c(Cl)cc(C(F)(F)F)cc1Cl)C(Cl)(Cl)Cl (stereo unspecified) as the molecule, how does the mortality at 100 mg/kg (Plutella xylostella [1]) read?
Answer: 100%

Question: What about the mortality at 0.05 mg/kg (Culex pipiens pallens [2]) of the same molecule?
Answer: 100%

Question: And the mortality at 200 mg/kg (Plutella xylostella [3])?
Answer: 100%

Question: What about the mortality at 2.5 mg/kg (Plutella xylostella [19]) of the same molecule?
Answer: 25%

Question: And the mortality at 0.0025 mg/kg (Culex pipiens pallens [4])?
Answer: 70%

Question: What about the mortality at 100 mg/kg (Aphis craccivora [5]) of the same molecule?
Answer: 100%

Question: And the mortality at 10 mg/kg (Plutella xylostella [6])?
Answer: 86%

Question: What about the mortality at 0.1 mg/kg (Culex pipiens pallens [7]) of the same molecule?
Answer: 100%

Question: What about the mortality at 5 mg/kg (Aphis craccivora [8]) of the same molecule?
Answer: 43%

Question: And the mortality at 5 mg/kg (Plutella xylostella [9])?
Answer: 76%

Question: And the mortality at 2.5 mg/kg (Aphis craccivora [20])?
Answer: 0%

Question: What about the mortality at 0.01 mg/kg (Culex pipiens pallens [10]) of the same molecule?
Answer: 100%

Question: What about the mortality at 0.005 mg/kg (Culex pipiens pallens [11]) of the same molecule?
Answer: 100%

Question: And the mortality at 200 mg/kg (Aphis craccivora [12])?
Answer: 100%

Question: And the mortality at 50 mg/kg (Plutella xylostella [13])?
Answer: 100%

Question: And the mortality at 25 mg/kg (Aphis craccivora [14])?
Answer: 94%

Question: And the mortality at 10 mg/kg (Aphis craccivora [15])?
Answer: 89%

Question: What about the mortality at 50 mg/kg (Aphis craccivora [16]) of the same molecule?
Answer: 100%

Question: And the mortality at 25 mg/kg (Plutella xylostella [17])?
Answer: 100%

Question: What about the mortality at 0.025 mg/kg (Culex pipiens pallens [18]) of the same molecule?
Answer: 100%

Question: Which mortality at 100 mg/kg (Plutella xylostella [1]) does the source give for CCCOC(Nc1c(SC)c(C#N)nn1-c1c(Cl)cc(C(F)(F)F)cc1Cl)C(Cl)(Cl)Cl (stereo unspecified) here?
Answer: 100%

Question: And the mortality at 0.05 mg/kg (Culex pipiens pallens [2])?
Answer: 100%

Question: And the mortality at 200 mg/kg (Plutella xylostella [3])?
Answer: 100%

Question: And the mortality at 0.0025 mg/kg (Culex pipiens pallens [4])?
Answer: 100%

Question: And the mortality at 100 mg/kg (Aphis craccivora [5])?
Answer: 100%

Question: And the mortality at 10 mg/kg (Plutella xylostella [6])?
Answer: 0%

Question: What about the mortality at 0.1 mg/kg (Culex pipiens pallens [7]) of the same molecule?
Answer: 100%

Question: What about the mortality at 5 mg/kg (Aphis craccivora [8]) of the same molecule?
Answer: 0%

Question: What about the mortality at 2.5 mg/kg (Aphis craccivora [20]) of the same molecule?
Answer: 0%

Question: And the mortality at 0.01 mg/kg (Culex pipiens pallens [10])?
Answer: 100%

Question: And the mortality at 0.005 mg/kg (Culex pipiens pallens [11])?
Answer: 100%

Question: What about the mortality at 200 mg/kg (Aphis craccivora [12]) of the same molecule?
Answer: 100%

Question: And the mortality at 50 mg/kg (Plutella xylostella [13])?
Answer: 36%

Question: And the mortality at 25 mg/kg (Aphis craccivora [14])?
Answer: 43%

Question: What about the mortality at 10 mg/kg (Aphis craccivora [15]) of the same molecule?
Answer: 21%

Question: What about the mortality at 50 mg/kg (Aphis craccivora [16]) of the same molecule?
Answer: 90%

Question: And the mortality at 25 mg/kg (Plutella xylostella [17])?
Answer: 17%

Question: And the mortality at 0.025 mg/kg (Culex pipiens pallens [18])?
Answer: 100%

Question: With CCSc1c(C#N)nn(-c2c(Cl)cc(C(F)(F)F)cc2Cl)c1NC(OC)C(Cl)(Cl)Cl (stereo unspecified) as the molecule, how does the mortality at 100 mg/kg (Plutella xylostella [1]) read?
Answer: 100%

Question: And the mortality at 0.05 mg/kg (Culex pipiens pallens [2])?
Answer: 100%

Question: And the mortality at 200 mg/kg (Plutella xylostella [3])?
Answer: 100%

Question: What about the mortality at 0.0025 mg/kg (Culex pipiens pallens [4]) of the same molecule?
Answer: 30%

Question: What about the mortality at 100 mg/kg (Aphis craccivora [5]) of the same molecule?
Answer: 90%

Question: And the mortality at 10 mg/kg (Plutella xylostella [6])?
Answer: 0%

Question: What about the mortality at 0.1 mg/kg (Culex pipiens pallens [7]) of the same molecule?
Answer: 100%

Question: What about the mortality at 0.01 mg/kg (Culex pipiens pallens [10]) of the same molecule?
Answer: 100%

Question: And the mortality at 0.005 mg/kg (Culex pipiens pallens [11])?
Answer: 100%

Question: And the mortality at 200 mg/kg (Aphis craccivora [12])?
Answer: 93%

Question: And the mortality at 50 mg/kg (Plutella xylostella [13])?
Answer: 94%

Question: And the mortality at 25 mg/kg (Aphis craccivora [14])?
Answer: 62%

Question: And the mortality at 10 mg/kg (Aphis craccivora [15])?
Answer: 0%

Question: And the mortality at 50 mg/kg (Aphis craccivora [16])?
Answer: 80%

Question: What about the mortality at 25 mg/kg (Plutella xylostella [17]) of the same molecule?
Answer: 34%

Question: And the mortality at 0.025 mg/kg (Culex pipiens pallens [18])?
Answer: 100%
